TRPC4 act: opens the mouse TRPC4 cation channel | Q9QUQ5 | HEK293 TRPC4beta/mu-opioid, Fluo4 calcium fluorescence; stronger effect = higher value | B-score at 10 µM | 310,000 compounds, 0.49% hits | AID 2237;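 active = B-score above 5 SD of library B-scores, and initial fluorescence ratio not above library mean plus 5 SD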;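 note: positive B-score marks a calcium rise read as TRPC4 activation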
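Material: HEK293 stable line with TRPC4beta plus mu-opioid receptor; technique: Fluo4 calcium-sensitive dye fluorescence, kinetic, 1 Hz baseline; timing: Fluo4 dye loading 45 min at room temperature, 110 s recording; controls: assay buffer as low control, maximal DAMGO as high control; read-out: integrated baseline-normalised fluorescence ratio, converted to per-well B score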
TRPC6 inhibitor: mouse TRPC6 channel inhibition. Q61143. B-score at 10 µM. HEK293-TRPC6, membrane potential dye, ACh-evoked depolarization; stronger effect = lower value. 310,000 compounds, 1.1% hits;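 active = B-score under library mean minus 3 SD, initial fluorescence not abnormally high, positive integrated signal ratio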;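 note: B-score derived from integrated fluorescence ratio over the kinetic read; more negative B-score means stronger inhibition of depolarization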
Target sequence (Q61143 whole entry, looked up): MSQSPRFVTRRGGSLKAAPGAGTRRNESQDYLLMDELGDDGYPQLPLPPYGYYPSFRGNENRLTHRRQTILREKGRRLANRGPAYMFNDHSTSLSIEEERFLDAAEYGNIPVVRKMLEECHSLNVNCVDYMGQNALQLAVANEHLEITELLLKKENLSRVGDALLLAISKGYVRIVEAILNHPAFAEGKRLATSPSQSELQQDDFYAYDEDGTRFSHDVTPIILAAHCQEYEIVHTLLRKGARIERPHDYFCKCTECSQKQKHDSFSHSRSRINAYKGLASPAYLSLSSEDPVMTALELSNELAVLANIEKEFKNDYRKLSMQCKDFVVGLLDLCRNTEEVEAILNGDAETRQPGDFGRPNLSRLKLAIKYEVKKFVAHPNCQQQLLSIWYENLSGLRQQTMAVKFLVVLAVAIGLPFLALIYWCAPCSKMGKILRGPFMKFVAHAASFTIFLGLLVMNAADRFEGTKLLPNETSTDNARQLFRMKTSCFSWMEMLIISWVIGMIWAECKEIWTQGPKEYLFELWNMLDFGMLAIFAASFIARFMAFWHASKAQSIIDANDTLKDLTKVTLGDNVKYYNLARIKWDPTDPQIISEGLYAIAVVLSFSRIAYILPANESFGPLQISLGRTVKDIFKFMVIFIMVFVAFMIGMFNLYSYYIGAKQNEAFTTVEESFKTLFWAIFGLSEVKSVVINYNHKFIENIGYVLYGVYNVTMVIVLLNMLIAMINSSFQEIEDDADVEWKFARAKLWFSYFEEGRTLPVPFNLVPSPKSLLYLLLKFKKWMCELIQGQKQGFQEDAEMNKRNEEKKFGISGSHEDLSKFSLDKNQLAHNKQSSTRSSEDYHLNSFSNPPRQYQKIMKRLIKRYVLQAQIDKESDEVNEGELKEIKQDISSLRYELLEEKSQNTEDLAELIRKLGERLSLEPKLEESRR
TRPC4 block: blocks the mouse TRPC4 cation channel; HEK293 TRPC4beta/mu-opioid, DAMGO-evoked Fluo4 calcium flux; stronger effect = lower value; B-score at 10 µM; 300,000 compounds, 0.39% hits; Q9QUQ5;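 active = B-score over 3 SD under the library average, no early fluorescence shift, positive overall ratio signal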
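Assay system: Stable TRPC4beta/mu-opioid receptor HEK293 cells | Reagent: DAMGO in two steps, submaximal then maximal | Compound dosing: Single concentration per test compound | Signal: Fluo4 Ca2+ flux fluorescence | Evaluation: Per-well B score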
TRPC6 act: mouse TRPC6 channel activation; B-score at 10 µM; 310,000 compounds, 0.13% hits; Q61143; HEK293-TRPC6 membrane potential dye fluorescence; stronger effect = higher value;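 active = B-score of the integrated fluorescence ratio above library mean plus 3 SD, and starting fluorescence ratio within library mean plus 5 SD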;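 note: higher score means more depolarization so channel activation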
TRPC4 PAM: TRPC4 (mouse) allosteric potentiation | Q9QUQ5 | HEK293 TRPC4beta/mu-opioid, DAMGO EC20, Fluo-4 Ca2+ flux; stronger effect = higher value | B-score at 10 µM | 310,000 compounds, 0.42% hits | AID 2227;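 active = B-score of calcium response area above 5 SD of library B-scores, with initial fluorescence ratio within 5 SD of library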;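 note: B-score of integrated fluorescence ratio over time as area under calcium response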
TRPC4 spec 2: second selectivity test of TRPC6 inhibitors: effect on mouse TRPC4 | 920 compounds, 42% hits | shares compounds with TRPC6 inhibitor | inhibition, % at 10 µM | HEK293 TRPC4/MOR, membrane potential dye fluorescence; channel activated by saturating DAMGO dose;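 active = compounds whose fluorescence signal differed from control wells by over 3 SD, either direction, in both duplicate plates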
TRPC4 spec: mouse TRPC4 off-target activity of TRPC6 inhibitors; HEK293 TRPC4/mu-opioid, membrane potential fluorescence; AID 2777; activity change, negative = inhibition, % at 10 µM; shares compounds with TRPC6 inhibitor; 920 compounds, 61% hits;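 active = rise or fall in signal beyond 3 SD of buffer-only wells in both replicate plates, either sign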;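 note: integrated kinetic ratio of fluorescence range over baseline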
HEK293 MPD ctr 2-1: second check of TRPC6 inhibitor effects in parental HEK293 cells. signal change vs control, % at 10 µM. parental HEK293 membrane potential dye fluorescence; maximal acetylcholine challenge after compound addition. shares compounds with TRPC6 inhibitor. 920 compounds, 31% hits. AID 2779;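 active = membrane potential signal moving either way by over 3 SD of the maximum-effect control, in both duplicate plates, meaning non-specific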
HEK293 MPD ctr-1: checks TRPC6 inhibitor effects in parental HEK293 cells; shares compounds with TRPC6 inhibitor; parental HEK293 membrane potential dye fluorescence; membrane potential signal change, % at 10 µM; 920 compounds, 60% hits; AID 2780;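 active = membrane potential signal shifting up or down by more than 3 SD of buffer-only wells, on both duplicate plates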
HEK293 MPD ctr-2: parental HEK293 nonspecific activity of TRPC6 modulators; shares compounds with TRPC6 inhibitor; membrane potential dye fluorescence; membrane potential signal change, % at 10 µM; 2,400 compounds, 51% hits; AID 488924;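 active = membrane potential signal moves up or down beyond 5 SD from buffer-only wells, on both duplicate plates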
HEK293 MPD ctr 2-2: second check of TRPC6 modulator effects in parental HEK293 cells; AID 488926; inhibition, % at 10 µM; 2,400 compounds, 14% hits; membrane potential dye fluorescence; after compound, maximal acetylcholine stimulation; shares compounds with TRPC6 inhibitor;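 active = membrane potential signal drops by more than 5 SD from the mean control signal, in both duplicate plates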;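 note: plate controls were acetylcholine ECmax control wells for no effect and buffer only wells for full effect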
TRPC4/MOR mod: mouse TRPC4 off-target activity of TRPC6 modulators; shares compounds with TRPC6 inhibitor; HEK293 TRPC4/mu-opioid, membrane potential fluorescence; percent change from control (negative = decrease, positive = increase), % at 10 µM; 2,400 compounds, 69% hits; AID 488927;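 active = membrane potential signal moved up or down beyond 5 SD of buffer control wells, in both duplicate plates, actives on both sides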;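 note: plate controls were assay buffer wells for no effect and DAMGO maximal-effect wells for full effect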
TRPC4/MOR inh 2: mouse TRPC4 off-target activity of TRPC6 modulators, second screen; shares compounds with TRPC6 inhibitor; HEK293 TRPC4/mu-opioid, membrane potential dye fluorescence; stimulated with maximal-effect DAMGO; inhibition, % at 10 µM; 2,400 compounds, 55% hits; AID 488928;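 active = drop in membrane potential signal beyond 5 SD of the control wells in both duplicate plates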;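 note: TRPC4 counter screen for TRPC6 hits run under conditions tuned for TRPC6 not TRPC4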
TRPC6 inh conf: mouse TRPC6 inhibitor confirmation; shares compounds with TRPC6 inhibitor; HEK293-TRPC6, membrane potential dye, ACh-evoked depolarization; inhibition, % at 10 µM; 3,300 compounds, 43% hits;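 active = fluorescence ratio falls more than 5 SD below the full-stimulation control mean, in both duplicate runs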;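 note: integrated fluorescence ratio of peak minus minimum over baseline after agonist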
TRPC6 act confirm: mouse TRPC6 activator confirmation | HEK293-TRPC6 membrane potential dye fluorescence, FDSS | shares compounds with TRPC6 inhibitor | activation, % at 10 µM | AID 488961 | 2,800 compounds, 11% hits;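 active = ratio signal rise beyond 5 SD above unstimulated control wells' mean, seen in both duplicate runs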;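 note: plate controls were buffer EC0 wells for no effect and acetylcholine ECmax response for full effect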
* = called active by the depositor; i = inactive; / = not tested or not shown. Rows were chosen to be rich in hits. Some 2.3% of all compounds tested hit in one or more screens of this group.

SMILES | TRPC4 act | TRPC6 inhibitor | TRPC4 block | TRPC6 act | TRPC4 PAM | HEK293 MPD ctr-2 | HEK293 MPD ctr 2-2 | TRPC4/MOR mod | TRPC4/MOR inh 2 | TRPC6 inh conf | TRPC6 act confirm | others
OC(CNCc1ccccc1C(F)(F)F)C(F)(F)F (stereo not given) | i | i | i | i | i | / | / | / | / | / | /
CCCC(O)(CCN1CCOCC1)c1ccc(Br)cc1 (stereo not given) | i | -7.51* | -6* | i | i | / | / | / | / | i | i | TRPC4 spec 2=76.5%*;TRPC4 spec=4.2%*;HEK293 MPD ctr 2-1=i;HEK293 MPD ctr-1=3.6%*
Cc1c(C)n(Cc2ccccc2)c2ncnc(NCCCN(C)C)c12 | i | -5.96* | i | i | i | -101.5%* | i | -20.5%* | 53.5%* | 42.5%* | i
CCCCN1C(=O)/C(=C2\SC(N3CCCCC3)=NC2=O)c2ccccc21 | i | i | i | i | i | / | / | / | / | / | /
Cc1c(N(C)C)nc2ccccc2c1N | i | -10.2* | i | i | i | / | / | / | / | i | i | TRPC4 spec 2=44.5%*;TRPC4 spec=-17.5%*;HEK293 MPD ctr 2-1=i;HEK293 MPD ctr-1=-312.5%*
O=C(C1CC1)N1CCCC(c2ccc(Cl)cc2)=N1 | i | -6.95* | i | i | i | / | / | / | / | i | / | TRPC4 spec 2=i;TRPC4 spec=9.6%*;HEK293 MPD ctr 2-1=i;HEK293 MPD ctr-1=5.5%*
Cc1cccn2c(=O)c3cc(C(=O)NC4CCCC4)c(=N)n(CC4CCCO4)c3nc12 (stereo not given) | i | -5.76* | i | i | i | i | i | i | 31.5%* | i | i
Cc1cc(C)c2nc3sc(C(=O)N4CCOCC4)c(N)c3cc2c1 | i | -5.01* | i | 23.3* | i | 899.5%* | 83.0%* | 189.0%* | i | i | 297.0%*
COc1ccc(S(=O)(=O)N2CCCCCC2)cc1Br | i | -6.4* | i | i | i | i | i | 9.0%* | i | 46.5%* | i
CCN1C(=O)C(CC(=O)Nc2ccccc2)S/C1=N\c1ccccn1 (stereo not given) | i | i | i | i | i | / | / | / | / | / | /
O=C1CSC(c2ccccc2)N1Cc1ccccc1 (stereo not given) | i | i | i | i | i | / | / | / | / | / | /
CSCC[C@H](N)C(=O)NC[C@H]1CC[C@H](C(=O)N[C@@H](Cc2ccccc2)C(=O)O)CC1 | i | i | i | i | i | / | / | / | / | / | /
CCN(CC)c1nc2ccccc2c(N)c1-c1ccccc1 | i | -6.88* | -7* | i | i | / | / | / | / | i | i | TRPC4 spec 2=41.5%*;TRPC4 spec=14.4%*;HEK293 MPD ctr 2-1=i;HEK293 MPD ctr-1=9.3%*
CC(NC(=O)COC(=O)/C=C/c1ccco1)c1ccccc1 (stereo not given) | i | i | i | i | i | / | / | / | / | / | /
CSc1nc2ccc(NC(=O)c3ccc(=O)n(C)n3)cc2s1 | i | -5.09* | i | i | i | i | i | i | i | i | i
N#CCOC(=O)C1c2ccccc2Oc2ccccc21 | i | i | i | i | i | / | / | / | / | / | /
COc1ccc(C(=O)NNC(=S)Nc2ccccc2)cc1 | i | i | i | i | i | / | / | / | / | / | /
O=C(Nc1cccnc1Cl)c1cccs1 | i | -5.06* | i | i | i | i | i | i | i | i | i
OC(CNCc1ccc(Cl)cc1)COc1ccccc1 (stereo not given) | i | i | i | i | i | / | / | / | / | / | /
COc1ccc2nc(C)c3c(c2c1)OC(C)C3 (stereo not given) | i | -7.45* | i | i | i | / | / | / | / | i | i | TRPC4 spec 2=i;TRPC4 spec=-16.9%*;HEK293 MPD ctr 2-1=18.0%*;HEK293 MPD ctr-1=-236.5%*
Cc1ccc(O)c(Nc2c3ccccc3nc3ccccc23)c1 | i | -5.59* | i | i | i | -92.0%* | i | -18.5%* | 60.0%* | i | i
Cc1ccc(C)c(OCCn2ccnc2)c1 | i | i | i | i | i | / | / | / | / | / | /
CCOC(=O)C1CCCCN1S(=O)(=O)c1cc2c(cc1C)NC(=O)CO2 (stereo not given) | i | i | i | i | i | / | / | / | / | / | /
O=C(COc1cccc(Cl)c1)Nc1ccccc1N1CCCCC1 | i | i | i | i | i | / | / | / | / | / | /
CC1CCN(S(=O)(=O)c2cnc(Cl)c(Br)c2)CC1 | i | -5.34* | i | i | i | i | i | i | i | 68.0%* | /
SMILES | TRPC4 act | TRPC6 inhibitor | TRPC4 block | TRPC6 act | TRPC4 PAM | HEK293 MPD ctr-2 | HEK293 MPD ctr 2-2 | TRPC4/MOR mod | TRPC4/MOR inh 2 | TRPC6 inh conf | TRPC6 act confirm | others
CCCCN(C/C=C/c1ccccc1OC)Cc1ccccc1 | i | i | i | i | i | / | / | / | / | / | /
O=C(N/N=C/c1ccc([N+](=O)[O-])s1)c1ccccc1 | i | -6.03* | i | i | i | i | i | i | i | i | i
CCc1nc(Nc2ccncc2)c2oc3ccccc3c2n1 | i | -5.66* | i | i | i | i | 75.5%* | -8.0%* | i | i | i
Cc1ccc(NC(=O)c2sc3ncn(CC(=O)N4CCOCC4)c(=O)c3c2C)c(Br)c1 | i | i | i | i | i | / | / | / | / | / | /
CC(c1ccccc1)C(CC(=O)O)C(=O)Nc1ccc(Cl)c(Cl)c1 (stereo not given) | i | i | i | i | i | / | / | / | / | / | /
CCCc1cc(=O)n2nc(N3CCC(C(=O)N4CCN(c5cccc(OC)c5)CC4)CC3)sc2n1 | i | i | i | i | i | / | / | / | / | / | /
